The species named for data set [1] is Homo sapiens. The experiment in a line: AUC in HIV-infected human assessed as Lamivudine triphosphate level in PBMC at 300 mg QD for 7 days in presence of zidovudine. The data set is classed as ADME, organism-based. The conditions noted are these: in vivo, 168 h. An outline of the steps:
(§1)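 Adolescents on Combivir QD (two tablets) gave a predose morning sample, then bloods at 2, 4, 6, 12 and 24 h. PBMC were lysed in 70% methanol (15 mM Tris pH 7.0) and anion-exchange cartridges separated MP/DP/TP by KCl step elution. Fractions were dephosphorylated with acid phosphatase, then ZDV or 3TC was measured by RIA (LOQ 0.15 ng/ml). Noncompartmental parameters; AUC by trapezoidal method; undetectables set to half LLOQ.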

The species entered for data set [2] is Homo sapiens. As to the kind of experiment: AUC in HIV-infected human assessed as Lamivudine diphosphate level in PBMC at 300 mg QD for 7 days in presence of zidovudine. Type of data set: ADME, organism-based. Particulars: in vivo, 168 h. Put shortly:
as §1

Data set [3] is filed under the species Homo sapiens. The experiment in a line: AUC in HIV-infected human assessed as Lamivudine monophosphate level in PBMC at 300 mg QD for 7 days in presence of zidovudine. Type of data set: ADME, organism-based. The conditions noted are these: in vivo, 168 h. An outline of the steps:
as §1

Data set [4] is filed under the species Homo sapiens. The experiment in a line: Tmax in HIV-infected human assessed as Lamivudine triphosphate level in PBMC at 300 mg QD for 7 days in presence of zidovudine. Type of data set: ADME, organism-based. The conditions noted are these: in vivo, 168 h. An outline of the steps:
as §1

The species entered for data set [5] is Homo sapiens. The experiment in a line: Tmax in HIV-infected human assessed as Lamivudine diphosphate level in PBMC at 300 mg QD for 7 days in presence of zidovudine. Particulars: in vivo, 168 h. The data set is classed as ADME, organism-based. Put shortly: as §1
The species named for data set [6] is Homo sapiens. As to the kind of experiment: Tmax in HIV-infected human assessed as Lamivudine monophosphate level in PBMC at 300 mg QD for 7 days in presence of zidovudine. The data set is classed as ADME, organism-based. The conditions noted are these: in vivo, 168 h. Put shortly: as §1
The species named for data set [7] is Homo sapiens. The experiment in a line: Cmax in HIV-infected human assessed as Lamivudine triphosphate level in PBMC at 300 mg QD for 7 days measured per 10^6 cells in presence of zidovudine. The conditions noted are these: 168 h. The data set is classed as ADME, organism-based. Details: dose 300 mg. An outline of the steps:
as §1

The species named for data set [8] is Homo sapiens. The experiment in a line: Cmax in HIV-infected human assessed as Lamivudine diphosphate level in PBMC at 300 mg QD for 7 days measured per 10^6 cells in presence of zidovudine. The conditions noted are these: 168 h. Details: dose 300 mg. The data set is classed as ADME, organism-based. Put shortly: as §1
The species entered for data set [9] is Homo sapiens. As to the kind of experiment: Cmax in HIV-infected human assessed as Lamivudine monophosphate level in PBMC at 300 mg QD for 7 days measured per 10^6 cells in presence of zidovudine. Type of data set: ADME, organism-based. Also noted: dose 300 mg. The conditions noted are these: 168 h. Put shortly: as §1
The test system of data set [10] is Homo sapiens. The experiment in a line: Drug metabolism in HIV-infected human PBMC assessed as lamivudine parent-drug level at 300 mg administered in two courses, first QD for 7 days followed by BID for 7 to 14 days and second course the subjects were switched to the other regimen measured per 10^6 cells in presence of zidovudine.
Data set [11] has as its system Homo sapiens. The experiment in a line: Drug metabolism in HIV-infected human PBMC assessed as lamivudine parent-drug level at 300 mg administered in two courses, first BID for 7 to 14 days followed by QD for 7 days and second course the subjects were switched to the other regimen measured per 10^6 cells in presence of zidovudine.
The subject of data set [12] is Homo sapiens. The experiment in a line: Drug metabolism in HIV-infected human PBMC assessed as lamivudine diphosphate level at 300 mg administered in two courses, first QD for 7 days followed by BID for 7 to 14 days and second course the subjects were switched to the other regimen measured per 10^6 cells in presence of lamivudine.
Data set [13] has as its system Homo sapiens. The experiment in a line: Drug metabolism in HIV-infected human PBMC assessed as lamivudine monophosphate level at 300 mg administered in two courses, first QD for 7 days followed by BID for 7 to 14 days and second course the subjects were switched to the other regimen measured per 10^6 cells in presence of lamivudine.
The subject of data set [14] is Homo sapiens. As to the kind of experiment: Drug metabolism in HIV-infected human PBMC assessed as lamivudine monophosphate level at 300 mg administered in two courses, first BID for 7 to 14 days followed by QD for 7 days and second course the subjects were switched to the other regimen measured per 10^6 cells in presence of lamivudine.
Data set [15] concerns Homo sapiens. The experiment in a line: Drug metabolism in HIV-infected human PBMC assessed as zidovudine diphosphate level at 600 mg administered in two courses, first QD for 7 days followed by BID for 7 to 14 days and second course the subjects were switched to the other regimen measured per 10^6 cells in presence of Lamivudine. Type of data set: ADME, organism-based. Put shortly:
(§2)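 Randomized crossover of Combivir: 600 mg ZDV/300 mg 3TC QD versus 300 mg/150 mg BID, in either order. Predose morning PBMC samples were taken on each regimen. Metabolites were separated on QMA cartridges, acid-phosphatase dephosphorylated, C-18 cleaned and quantified by RIA, reported per 10⁶ cells. Values below LLOQ were imputed as half LLOQ. Regimens were compared by Wilcoxon rank-sum; BID/QD ratios as medians with 95% CI.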

Data set [16] deals with Homo sapiens. As to the kind of experiment: Drug metabolism in HIV-infected human PBMC assessed as zidovudine triphosphate level at 600 mg administered in two courses, first QD for 7 days followed by BID for 7 to 14 days and second course the subjects were switched to the other regimen measured per 10^6 cells in presence of Lamivudine. Type of data set: ADME, organism-based. Put shortly:
as §2

The test system of data set [17] is Homo sapiens. As to the kind of experiment: Drug metabolism in HIV-infected human PBMC assessed as zidovudine diphosphate level at 600 mg administered in two courses, first BID for 7 to 14 days followed by QD for 7 days and second course the subjects were switched to the other regimen measured per 10^6 cells in presence of Lamivudine. The data set is classed as ADME, organism-based. An outline of the steps: as §2

The species named for data set [18] is Homo sapiens. As to the kind of experiment: AUC in HIV-infected human assessed as zidovudine triphosphate level in PBMC at 600 mg QD for 7 days in presence of Lamivudine. The data set is classed as ADME, organism-based. Particulars: in vivo, 168 h. An outline of the steps: as §1
The species entered for data set [19] is Homo sapiens. The experiment in a line: AUC in HIV-infected human assessed as zidovudine diphosphate level in PBMC at 600 mg QD for 7 days in presence of Lamivudine. Type of data set: ADME, organism-based. The conditions noted are these: in vivo, 168 h. Put shortly:
as §1

Data set [20] is filed under the species Homo sapiens. The experiment in a line: AUC in HIV-infected human assessed as zidovudine monophosphate level in PBMC at 600 mg QD for 7 days in presence of Lamivudine. Particulars: in vivo, 168 h. The data set is classed as ADME, organism-based. An outline of the steps: as §1
The subject of data set [21] is Homo sapiens. As to the kind of experiment: Drug metabolism in HIV-infected human PBMC assessed as zidovudine monophosphate level at 600 mg administered in two courses, first BID for 7 to 14 days followed by QD for 7 days and second course the subjects were switched to the other regimen measured per 10^6 cells in presence of Lamivudine. The data set is classed as ADME, organism-based. An outline of the steps:
as §2

Data set [22] deals with Homo sapiens. The experiment in a line: Drug metabolism in HIV-infected human PBMC assessed as zidovudine monophosphate level at 600 mg administered in two courses, first QD for 7 days followed by BID for 7 to 14 days and second course the subjects were switched to the other regimen measured per 10^6 cells in presence of Lamivudine. The data set is classed as ADME, organism-based. Put shortly: as §2

Data set [23] concerns Homo sapiens. As to the kind of experiment: Drug metabolism in HIV-infected human PBMC assessed as zidovudine parent-drug level at 600 mg administered in two courses, first BID for 7 to 14 days followed by QD for 7 days and second course the subjects were switched to the other regimen measured per 10^6 cells in presence of Lamivudine. Type of data set: ADME, organism-based. An outline of the steps: as §2

For data set [24], the system named is Homo sapiens. As to the kind of experiment: Drug metabolism in HIV-infected human PBMC assessed as zidovudine parent-drug level at 600 mg administered in two courses, first QD for 7 days followed by BID for 7 to 14 days and second course the subjects were switched to the other regimen measured per 10^6 cells in presence of Lamivudine. The data set is classed as ADME, organism-based. Put shortly:
as §2

Data set [25] has as its system Homo sapiens. As to the kind of experiment: Drug metabolism in HIV-infected human PBMC assessed as zidovudine triphosphate level at 600 mg administered in two courses, first BID for 7 to 14 days followed by QD for 7 days and second course the subjects were switched to the other regimen measured per 10^6 cells in presence of Lamivudine. Type of data set: ADME, organism-based. An outline of the steps: as §2

For data set [26], the species on record is Homo sapiens. The experiment in a line: Tmax in HIV-infected human assessed as zidovudine triphosphate level in PBMC at 600 mg QD for 7 days in presence of Lamivudine. The data set is classed as ADME, organism-based. Particulars: in vivo, 168 h. An outline of the steps: as §1
Data set [27] is filed under the species Homo sapiens. As to the kind of experiment: Tmax in HIV-infected human assessed as zidovudine diphosphate level in PBMC at 600 mg QD for 7 days in presence of Lamivudine. The data set is classed as ADME, organism-based. Particulars: in vivo, 168 h. Put shortly:
as §1

For data set [28], the species on record is Homo sapiens. As to the kind of experiment: Tmax in HIV-infected human assessed as zidovudine monophosphate level in PBMC at 600 mg QD for 7 days in presence of Lamivudine. The data set is classed as ADME, organism-based. Particulars: in vivo, 168 h. Put shortly: as §1
Data set [29] is filed under the species Homo sapiens. As to the kind of experiment: Cmax in HIV-infected human assessed as zidovudine triphosphate level in PBMC at 600 mg QD for 7 days measured per 10^6 cells in presence of Lamivudine. Also noted: dose 600 mg. The data set is classed as ADME, organism-based. Particulars: 168 h. Put shortly:
as §1

The species named for data set [30] is Homo sapiens. The experiment in a line: Cmax in HIV-infected human assessed as zidovudine diphosphate level in PBMC at 600 mg QD for 7 days measured per 10^6 cells in presence of Lamivudine. The data set is classed as ADME, organism-based. Details: dose 600 mg. The conditions noted are these: 168 h. An outline of the steps: as §1
For data set [31], the species on record is Homo sapiens. As to the kind of experiment: Cmax in HIV-infected human assessed as zidovudine monophosphate level in PBMC at 600 mg QD for 7 days measured per 10^6 cells in presence of Lamivudine. The data set is classed as ADME, organism-based. Details: dose 600 mg. Particulars: 168 h. An outline of the steps:
as §1

Data set [32] in a line: Half life in HIV-infected human plasma at 1500 mg. Type of data set: ADME, cell-free.
The nature of data set [33]: Half life in HIV-infected human at 600 mg, po qd. Particulars: in vivo.
The nature of data set [34]: Half life in HIV-infected human at 300 mg, po bid. Particulars: in vivo.

SMILES strings stand for the structures.

For `Nc1ccn([C@@H]2CS[C@H](CO)O2)c(=O)n1` [LAMIVUDINE], the AUC in the data set filed under Homo sapiens [1] was found to be 65.19 pmol; in the data set filed under Homo sapiens [2], 70.01 pmol; in the data set listed under Homo sapiens [3], 10.42 pmol. The Tmax (in general, the time at which the peak concentration occurs) in the data set filed under Homo sapiens [4] was 6.67 h; in the data set filed under Homo sapiens [5] it was 6.37 h; in the data set filed under Homo sapiens [6], 6.3 h. Also, the Cmax was determined as 4840 fmol in the data set filed under Homo sapiens [7], 4424 fmol in the data set filed under Homo sapiens [8] and 760 fmol in the data set listed under Homo sapiens [9]. For the same compound, the values for the lamivudine parent-drug uptake with Homo sapiens [10] and with Homo sapiens [11] were 302 pmol and 437 pmol, respectively. Besides, the lamivudine diphosphate uptake in the data set with Homo sapiens [12] is 1934 pmol. The lamivudine monophosphate uptake with Homo sapiens [13] was 282 pmol; with Homo sapiens [14] it was 396 pmol.

As for `Cc1cn([C@H]2C[C@H](N=[N+]=[N-])[C@@H](CO)O2)c(=O)[nH]c1=O` [ZIDOVUDINE], the Drug uptake in the data set with Homo sapiens [15] amounted to 11.5 fmol; in the data set with Homo sapiens [16], 9.3 fmol; in the data set with Homo sapiens [17], 12.2 fmol; with Homo sapiens [21], 75.3 fmol; in the data set with Homo sapiens [22] it was 76.2 fmol; in the data set on Homo sapiens [23], 23.5 fmol. In addition, the Drug uptake was 23.5 fmol in the data set with Homo sapiens [24] and 15.4 fmol in the data set with Homo sapiens [25]. Further, the results for the AUC in the data set filed under Homo sapiens [18], in the data set listed under Homo sapiens [19] and in the data set listed under Homo sapiens [20] were 502 fmol, 627 fmol and 11883 fmol, respectively. The figures for the Tmax in the data set filed under Homo sapiens [26], in the data set listed under Homo sapiens [27] and in the data set listed under Homo sapiens [28] were 4.74 h, 3.48 h and 2.44 h, respectively. Moreover, the Cmax in the data set listed under Homo sapiens [29] was 43.9 fmol; in the data set filed under Homo sapiens [30], 62.47 fmol; in the data set filed under Homo sapiens [31] it was 2997.65 fmol. The half-life – broadly, the time in which the quantity being followed falls by half – was 1 h in [32], 6.3 h in [33] and 5.48 h in data set [34].

The values above are taken from ChEMBL document CHEMBL1153837, “Intracellular pharmacokinetics of once versus twice daily zidovudine and lamivudine in adolescents” (Antimicrob Agents Chemother, 2007).
